Screening results: PubChem, Johns Hopkins Ion Channel Center
Only some compounds are listed: those with a hit (about 3.7% of all), similar ones and a draw of the others.
KCNK3 inh – human KCNK3 channel inhibition, primary screen | 340,000 tested, 0.84% active | B-score at 10 µM | CHO-KCNK3 thallium flux, FluxOR fluorescence; hits give low values | O14649;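 active = B-score under library mean minus 4 SD, starting fluorescence ratio at most library mean plus 5 SD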;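 also: more negative B-score means stronger inhibition of thallium flux through KCNK3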
KCNQ1 pot – potentiates or activates the human KCNQ1 potassium channel; P51787; CHO-K1 KCNQ1, thallium flux FluxOR fluorescence; hits give high values; B-score at 10 µM; 310,000 tested, 0.35% active;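 active = fluorescence ratio B-score, a plate-corrected score, at least three library SD, with initial intensity B-score within 5 SD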
Target sequence (P51787 whole entry, looked up): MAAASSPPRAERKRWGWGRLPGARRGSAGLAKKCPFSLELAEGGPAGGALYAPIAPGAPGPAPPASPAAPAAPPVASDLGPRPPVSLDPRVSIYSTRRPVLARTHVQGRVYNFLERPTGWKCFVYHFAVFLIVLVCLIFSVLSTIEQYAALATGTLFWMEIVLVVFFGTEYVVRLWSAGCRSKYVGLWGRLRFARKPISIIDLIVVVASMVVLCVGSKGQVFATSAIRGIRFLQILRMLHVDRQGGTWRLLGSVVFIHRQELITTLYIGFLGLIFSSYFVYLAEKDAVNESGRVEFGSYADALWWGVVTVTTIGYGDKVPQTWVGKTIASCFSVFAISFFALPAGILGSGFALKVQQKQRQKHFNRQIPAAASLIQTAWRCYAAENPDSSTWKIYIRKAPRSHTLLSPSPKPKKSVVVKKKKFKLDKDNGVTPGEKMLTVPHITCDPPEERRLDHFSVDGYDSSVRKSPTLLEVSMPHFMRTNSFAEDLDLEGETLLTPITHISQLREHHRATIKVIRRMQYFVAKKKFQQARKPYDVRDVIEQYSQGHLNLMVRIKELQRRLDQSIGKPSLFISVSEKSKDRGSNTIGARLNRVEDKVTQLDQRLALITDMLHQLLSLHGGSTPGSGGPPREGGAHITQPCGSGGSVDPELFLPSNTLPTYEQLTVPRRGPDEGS
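Material: CHO-K1 cells stably expressing KCNQ1. Medium: assay buffer for compound exposure, DMSO matched across wells. Reagent: K+/Tl+ depolarizing stimulus. Compound dosing: single-concentration screen. Times: 37 °C overnight plating, 90-min dark dye load, 20-min compound pretreatment. Technique: FluxOR Tl+ flux fluorescence.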
KCNQ1 inh – blocks the human KCNQ1 potassium channel; AID 2642; 310,000 tested, 1.3% active; B-score at 10 µM; CHO-K1 KCNQ1, FluxOR thallium flux fluorescence; hits give high values;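 active = compounds whose thallium flux B-score, printed positive for inhibition, exceeds three library SD while starting fluorescence stays within three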;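 also: channel opened by potassium depolarization with thallium stimulus after 20 min compound exposure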
Kir21 block – inhibitors of mouse Kir2.1 inward-rectifier potassium channel | HEK293-Kir2.1, FluxOR thallium flux fluorescence; hits give low values | B-score at 10 µM | 310,000 tested, 0.85% active | AID 1672;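 active = fluorescence ratio B-score at or below minus 3 SD of library scores, with starting-brightness B-score within 2 SD, cut at about -4.2 in these data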;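 also: channel flux triggered by added potassium and thallium sulfate stimulus; B-score of peak minus minimum fluorescence over baseline after thallium stimulus; more negative B-score means stronger Kir2.1 block with less thallium influx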
KCNK9 block – blocks the human KCNK9 two-pore domain potassium channel; HEK293 KCNK9, FluxOR thallium flux fluorescence; hits give low values; B-score at 10 µM; 310,000 tested, 1.2% active; AID 488922;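 active = ratio B-score over 3 SD below the library mean, with starting fluorescence within 5 SD of its mean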;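 also: negative B-score means less thallium flux so channel inhibition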
hERG protect – compounds protecting human hERG from proarrhythmic drug block | Q12809 | CHO-hERG, FluxOR thallium flux, dofetilide IC70 present | activation (rescue from dofetilide block), less the hit threshold, % at 10 µM | 310,000 tested, 0.51% active | AID 1511;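 active = activation above the mean of controls blocked by dofetilide plus 5 SD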;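 also: thallium influx through hERG after potassium depolarization seen as dye fluorescence rise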
KCNK9 inh conf – human KCNK9 inhibitor confirmation; shares compounds with KCNK9 block; HEK293 KCNK9 cells, FluxOR thallium flux fluorescence; inhibition, % at 10 µM; 4,900 tested, 43% active;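 active = thallium signal inhibited by more than 5 SD of the compound-free buffer control wells, on both duplicate plates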;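 also: 0% = assay buffer control wells without compound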
Kir2-1 spec – tests whether KCNK9 modulators also affect mouse Kir2.1; shares compounds with KCNK9 block; Kir2.1 cells, FluxOR thallium flux fluorescence; inhibition, % at 10 µM; 4,900 tested, 4% active;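 active = thallium signal drop more than 5 SD beyond the mean of the no-compound control wells, seen in both duplicate plates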;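 also: signal is fluorescence rise after thallium addition divided by baseline fluorescence; plate controls were assay buffer only for no effect and full block by chlorpromazine control for full effect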
HEK293 Tl ctr – second counter-screen for KCNK9 modulators: effect in non-induced cells. shares compounds with KCNK9 block. non-induced KCNK9-HEK293, FluxOR thallium flux. inhibition, % at 10 µM. 4,900 tested, 40% active. AID 492997;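 active = thallium signal drop beyond 5 SD of the untreated control mean, on both duplicate plates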;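 also: plate controls were buffer only IC0 wells for no effect and SID17386958 at its maximal inhibitory level for full effect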
KCNK3 confirm – confirmation of human KCNK3 two-pore domain potassium channel inhibitors; shares compounds with KCNK3 inh; AID 651638; ratio percent of control, % at 10 µM; CHO-KCNK3 thallium flux, FluxOR fluorescence; 0% buffer, 100% carvedilol maximal block; 2,400 tested, 99% active;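 active = ratio percent of control, averaged over triplicates, above buffer control mean plus 5 SD, cut at about 64% in these data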;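 also: ratio is the fluorescence rise from min to max over baseline after thallium stimulus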
KCNK3 uninduced – counter-screen for KCNK3 inhibitors: effect in non-induced cells; shares compounds with KCNK3 inh; non-induced KCNK3 parental cells, FluxOR thallium flux; hits give low values; thallium flux ratio (lower = more inhibition) at 10 µM; 2,400 tested, 40% active;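 active = thallium flux ratio, averaged over three wells, more than 5 SD below the buffer control mean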;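 also: host cells are CHO cells without KCNK3 induction; ratio is peak minus trough fluorescence over baseline then normalized to buffer controls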
Active calls of the source: *; i = inactive; . = not tested or not shown.

SMILES	KCNK3 inh	KCNQ1 pot	KCNQ1 inh	Kir21 block	KCNK9 block	hERG protect	KCNK9 inh conf	Kir2-1 spec	HEK293 Tl ctr	KCNK3 confirm	KCNK3 uninduced
O=C(NCc1ccccc1)C12CN(Cc3ccccc3)CC1C(c1cccc([N+](=O)[O-])c1)=NO2 (stereo not drawn)	i	i	i	0.05	i	-12.9	i	i	i	.	.
COc1ccc(C(=O)OCC(=O)N2CCC(C)CC2)cc1S(=O)(=O)N1CCOCC1	i	.	.	.	.	.	.	.	.	.	.
C#CCOc1nc(Nc2cccc([N+](=O)[O-])c2)nc(OCC#C)n1	-10.9*	i	i	-1.42	-17.7*	-11.7	51.0%*	i	i	107.0*	i
COc1ccccc1/C=C/C(=O)OCC(=O)NCc1ccc2c(c1)OCO2	i	.	.	.	.	.	.	.	.	.	.
CCc1c(C)nc2cc(-c3cc(OC)cc(OC)c3)nn2c1N1CCCC1	-9.81*	i	i	0.85	-11.1*	-4.4	57.5%*	i	26.5%*	100.0*	i
CC(C)=CCC/C(C)=C/COc1ccc2ccc(=O)oc2c1	-9.2*	i	i	-1.66	-19.3*	-6.9	68.5%*	i	46.5%*	93.0*	i
COc1c(C)cc(C(=O)C2CCCN(C(=O)c3cccc(-n4cccn4)c3)C2)cc1C (stereo not drawn)	i	i	i	-0.31	i	-17.1	i	i	i	.	.
COc1ccc2[nH]c(C(=O)O)c(CCN3C(=O)c4cccc([N+](=O)[O-])c4C3=O)c2c1	i	i	i	-1.63	i	-10.5	.	.	.	.	.
CCn1c(C(=O)N2CCCC(C(=O)NCCCc3ccccc3)C2)cc2sccc21 (stereo not drawn)	i	i	i	-0.73	i	-9.0	i	i	i	.	.
CC(C)CC(c1nnnn1Cc1cccs1)N1CCN(c2nc3ccccc3s2)CC1 (stereo not drawn)	-10.3*	i	i	-1.14	-11.7*	-12.0	38.0%*	i	i	128.7*	0.121*
CCN(C(=O)CSc1nc2ccccc2c(=O)n1-c1cccc(C)c1)C1CCS(=O)(=O)C1 (stereo not drawn)	-11*	i	i	1.2	i	-14.9	.	.	.	100.0*	i
CCN1CCN(C(CNS(=O)(=O)c2ccc(Cl)cc2)c2cccnc2)CC1 (stereo not drawn)	i	i	i	0.89	i	-2.8	.	.	.	.	.
CC(NC(=O)/C=C/c1cnc2ccccc2n1)C12CC3CC(CC(C3)C1)C2 (stereo not drawn)	i	i	i	-0.98	i	-8.3	.	.	.	.	.
CCOC(=O)c1sc(-c2ccccc2)cc1NC(=O)CSc1nnnn1C	-11.9*	i	i	1.96	-10.7*	-5.8	52.5%*	i	34.5%*	86.7*	i
Cc1cc(C)c(S(=O)(=O)N2CCC3(CC2)OCCN3S(=O)(=O)c2cccs2)c(C)c1	i	i	i	-0.33	i	-8.2	.	.	.	.	.
Oc1c(Br)cc(Br)cc1CNc1cccc2cccnc12	i	i	i	1.33	i	1.1	.	.	.	.	.
COc1ccc(Br)cc1/C=N/NC(=O)c1nc(-c2ccccc2)n2c1CCCCC2	-11.5*	i	6*	-0.97	i	-7.9	.	.	.	112.7*	0.14*
CCOC(=O)C1CCN(C(c2cccnc2)c2c(NC(=O)c3ccco3)sc(C)c2C)CC1 (stereo not drawn)	-10.7*	i	i	-0.09	-18.6*	-17.4	66.5%*	i	40.0%*	136.3*	0.114*
Cc1ccc(S(=O)(=O)Nc2ccc(C(=O)N3CCCC3)cc2)c(C)c1NS(C)(=O)=O	i	i	i	-0.19	i	-8.7	.	.	.	.	.
N#Cc1c(-c2ccccc2)c(-c2ccccc2)n(Cc2ccco2)c1NC(=O)c1cccs1	-12.7*	i	6*	-0.8	-12.6*	-4.6	57.5%*	i	41.5%*	112.0*	i
COC(=O)c1cc(-c2cc(OC)ccc2OC)nc2c1c(=O)n(C)c(=O)n2Cc1ccccc1	-10.7*	i	i	0.78	i	-9.9	i	i	i	101.3*	i
Cc1cc(C)c2nc(N(CCN(C)C)C(=O)c3ccc4ccccc4c3)sc2c1	i	i	i	1.27	i	-10.7	i	i	i	.	.
CCC(Oc1ccccc1)C(=O)Nc1ccccc1N1CCCC1 (stereo not drawn)	-12.7*	i	i	-5.46*	-11.5*	-12.0	59.0%*	45.0%*	74.0%*	111.0*	i
CC(C)(C)n1nnnc1C(c1cccs1)N1CCCC2(CCCCC2)C1 (stereo not drawn)	-9.13*	i	i	2.37	-17.1*	-5.2	40.0%*	i	39.5%*	125.3*	0.13*
Cc1ccc(O)c(CN(C)Cc2cc(C)ccc2O)c1	i	.	.	.	.	.	.	.	.	.	.
SMILES	KCNK3 inh	KCNQ1 pot	KCNQ1 inh	Kir21 block	KCNK9 block	hERG protect	KCNK9 inh conf	Kir2-1 spec	HEK293 Tl ctr	KCNK3 confirm	KCNK3 uninduced
CCC(c1nnnn1C(C)(C)C)N(Cc1ccco1)Cc1cc2cccc(C)c2[nH]c1=O (stereo not drawn)	i	i	i	-0.39	i	-5.4	.	.	.	.	.
O=C1c2ccccc2C(Nc2ccc(F)c(Cl)c2)N1Cc1ccco1 (stereo not drawn)	-8.71*	i	i	-1.78	i	-13.0	.	.	.	97.7*	i
CC(C)OC(=O)COc1ccc(-c2ccccc2)cc1	-11.1*	i	i	1.03	-9.24*	-5.0	i	i	i	96.7*	i
CCCCCCN=C1CC(C)(C)CC(=O)/C1=C(/O)CCC	-10.3*	i	i	0.09	-17.7*	-11.5	66.5%*	i	40.0%*	94.0*	i
COc1cc2c(cc1OC)CN(C(C)C(=O)Nc1ccc(NC(C)=O)cc1)CC2 (stereo not drawn)	i	i	i	-0.7	i	-17.6	.	.	.	.	.
CCOC(=O)C1Oc2ccccc2C(c2cccc3ccccc23)=C1C(=O)OC (stereo not drawn)	i	.	.	.	.	.	.	.	.	.	.
CN(C(=O)Cn1nc(Cl)ccc1=O)C1CCCN(Cc2ccccc2F)C1 (stereo not drawn)	i	i	i	-0.4	i	-1.5	.	.	.	.	.
